Assay results from ChEMBL document CHEMBL2093137, “WHO-TDR NTD Screening”.
Converted amounts (≈) assume the structure as drawn.

What was measured:
Plasmodium falciparum K1 = assay: WHO-TDR: Malaria; assay type: functional, organism-based, Homo sapiens; conditions: Erythrocyte
Outline: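 Values are IC50 figures for antiplasmodial potency. They come from a whole-organism screen of 10,000 diverse Life Chemicals compounds against Plasmodium falciparum K1 growing inside human red blood cells, run by previously published standard procedures.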

Leishmania infantum = assay: WHO-TDR: Leishmaniasis; assay type: functional, organism-based, Mus musculus; conditions: Macrophage
Outline: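 Values are IC50 figures for antiparasitic potency. They come from a whole-organism screen of a 10,000-compound diverse Life Chemicals library against Leishmania infantum MHOM/MA(BE)/67 amastigotes inside murine peritoneal macrophage host cells.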

Brugia malayi [1] = assay: (§1) WHO-TDR: Lymphatic Filariasis; assay type: functional; set-up: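 tested at 10 µM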
Outline: (§2)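 Following previously published standard procedures, compounds were tested on whole Brugia malayi microfilariae, with reference drugs as positive controls. They came from a diverse Life Chemicals collection of 10,000 compounds filtered for drug-likeness and reactive groups. Results appear as percent inhibition and as IC50.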

Schistosoma mansoni = assay: WHO-TDR: Schistosomiasis; assay type: functional; set-up: concentration or dose not given beside the values
Outline: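 Activity appears as percent inhibition and as IC50. The underlying screen tested a diverse library of 10,000 compounds, supplied by Life Chemicals, on whole larval and/or adult worms of the Puerto Rican strain of Schistosoma mansoni.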

Trypanosoma cruzi = assay: WHO-TDR: Chagas disease; assay type: functional, organism-based, Homo sapiens; conditions: MRC5
Outline: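 A diverse library of 10,000 compounds from Life Chemicals, filtered for drug-likeness and reactive groups, was screened against intracellular amastigotes of Trypanosoma cruzi Tulahuen CL2 beta-galactosidase strain. The parasites were grown in MRC-5SV2 human lung fibroblast host cells, and a reference drug served as positive control under previously published standard procedures. Antiparasitic potency is given as IC50.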

[2] = WHO-TDR: Cytotoxicity; assay type: toxicity, cell-based; conditions: human, MRC5 cells
Brugia malayi [3] = assay: as §1; assay type: functional; set-up: concentration or dose not given beside the values; outline: as §2; remark: listed apart in the source
[4] = test system: Trypanosoma brucei brucei; assay: WHO-TDR: Human African Trypanosomiasis (HAT); assay type: functional, organism-based; conditions: Squib-427
Outline: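 Values are IC50 figures for antiparasitic potency. They come from a whole-organism screen of 10,000 diverse Life Chemicals compounds against bloodstream-form Trypanosoma brucei (Squib 427 strain).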

Onchocerca lienalis = assay: (§3) WHO-TDR: Onchocerciasis; assay type: functional; set-up: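 at 12.5 µM on microfilariae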
Outline: (§4)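 Following previously published standard procedures, with reference drugs as positive controls, a diverse Life Chemicals library was tested on whole Onchocerca ochengi or Onchocerca lienalis microfilariae. The library held 10,000 compounds filtered for drug-likeness and reactive groups. Activity is recorded both as percent inhibition and as IC50.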

Brugia malayi [5] = assay: as §1; assay type: functional, organism-based; outline: as §2
Onchocerca ochengi = assay: as §3; assay type: functional; set-up: concentration or dose not given beside the values; outline: as §4;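 further: at 12.5 µM on microfilariae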

Row | SMILES | IC50 (Plasmodium falciparum K1) | IC50 (Leishmania infantum) | % Inhibition (Brugia malayi [1]) | % Inhibition (Schistosoma mansoni) | IC50 (Trypanosoma cruzi) | IC50 [2] | % Inhibition (Brugia malayi [3]) | IC50 [4] | % Inhibition (Onchocerca lienalis) | IC50 (Brugia malayi [5]) | % Inhibition (Onchocerca ochengi)
1 | CCN1CCc2c(sc(NC(=O)c3ccccc3)c2-c2nc3ccccc3s2)C1 | 2.17 µg/mL (≈ 5.17 µM) | 4.43 µg/mL (≈ 10.6 µM) | 0% | 25% | 0.514 µg/mL (≈ 1.23 µM) | 3.75 µg/mL (≈ 8.94 µM) | 0% | 1.22 µg/mL (≈ 2.91 µM) | 0% |  | 
2 | CC(C)N1CCc2c(sc(NC(=O)c3sc4ccccc4c3Cl)c2C(N)=O)C1 | > 14.1 µg/mL | 0.457 µg/mL (≈ 1.05 µM) | 0% | 0% | 0.552 µg/mL (≈ 1.27 µM) | 4.25 µg/mL (≈ 9.8 µM) | 33.33% | 2.02 µg/mL (≈ 4.65 µM) | 0% |  | 
3 | CC(C)(C)c1ccc(-c2csc(NC(=O)c3ccc4ncsc4c3)n2)cc1 | 2.77 µg/mL (≈ 7.04 µM) | 4.24 µg/mL (≈ 10.8 µM) | 0% | 0% | 0.891 µg/mL (≈ 2.26 µM) | 7.77 µg/mL (≈ 19.7 µM) | 50% | 3.46 µg/mL (≈ 8.8 µM) | 33.3% |  | 
4 | CCCC(=O)Nc1nnc(-c2ccc(C)cc2)s1 | > 7.84 µg/mL | > 7.84 µg/mL | 100% | 0% | > 7.84 µg/mL | > 7.84 µg/mL | 0% | > 7.84 µg/mL | 0% |  | 
5 | COc1ccc2nc(N(CCCN(C)C)C(=O)CCCSc3ccccc3)sc2c1 | 3.35 µg/mL (≈ 7.55 µM) | 4.66 µg/mL (≈ 10.5 µM) | 0% | 0% | 2.53 µg/mL (≈ 5.71 µM) | 4.06 µg/mL (≈ 9.16 µM) | 0% | 0.455 µg/mL (≈ 1.03 µM) | 12.34% |  | 
6 | CC(C)N1CCc2c(sc(NC(=O)COc3ccc(Cl)cc3Cl)c2C(N)=O)C1 | 3.35 µg/mL (≈ 7.57 µM) | 0.465 µg/mL (≈ 1.05 µM) | 0% | 0% | 0.595 µg/mL (≈ 1.35 µM) | 3.18 µg/mL (≈ 7.19 µM) | 33.33% | 4.6 µg/mL (≈ 10.4 µM) | 20% |  | 
7 | COc1cccc2c1CCN(Cc1ccc(Cl)cc1)C2=O | > 9.05 µg/mL | > 9.05 µg/mL |  | 0% | 2.48 µg/mL (≈ 8.23 µM) | > 9.05 µg/mL | 100% | > 9.05 µg/mL | 40% | 3.54 µM | 
8 | c1ccc2c(CCNc3[nH]cnc4ncnc3-4)c[nH]c2c1 | > 8.35 µg/mL | > 8.35 µg/mL | 0% | 0% | 0.588 µg/mL (≈ 2.11 µM) | 1.91 µg/mL (≈ 6.87 µM) | 0% | > 8.35 µg/mL | 13.4% |  | 
9 | Cc1cc(NC(=O)C2CCCN(S(=O)(=O)c3ccccc3)C2)on1 (centres undefined) | > 10.5 µg/mL | 0.339 µg/mL (≈ 0.97 µM) | 0% | 41.7% | > 10.5 µg/mL | > 10.5 µg/mL | 0% | > 10.5 µg/mL |  |  | 0%
10 | CCOC(=O)c1c(NC(=O)c2sc3ccccc3c2Cl)sc2c1CCN(C)C2 | > 14.1 µg/mL | 4.58 µg/mL (≈ 10.5 µM) | 33.33% | 0% | 0.568 µg/mL (≈ 1.31 µM) | 3.6 µg/mL (≈ 8.29 µM) | 33.33% | 1.95 µg/mL (≈ 4.49 µM) | 0% |  | 
11 | CN1CCc2c(sc(NC(=O)C3COc4ccccc4O3)c2-c2nc3ccccc3s2)C1 (centres undefined) | 3.38 µg/mL (≈ 7.29 µM) | 4.86 µg/mL (≈ 10.5 µM) | 66.67% | 0% | 2.48 µg/mL (≈ 5.35 µM) | 5.39 µg/mL (≈ 11.6 µM) | 33.33% | 0.48 µg/mL (≈ 1.04 µM) | 0% |  | 
12 | CCOC(=O)c1c(NC(=O)c2cccc(C(F)(F)F)c2)sc2c1CCN(C)C2 | > 13.5 µg/mL | 4.84 µg/mL (≈ 11.7 µM) | 0% | 0% | 4.8 µg/mL (≈ 11.6 µM) | > 13.5 µg/mL | 33.33% | 0.341 µg/mL (≈ 0.826 µM) | 0% |  | 
13 | Cc1ccc(-n2ccnc2N2CCN(C(=O)c3ccccc3SC(F)F)CC2)cc1 | 3.65 µg/mL (≈ 8.53 µM) | > 13.9 µg/mL | 0% | 58.3% | 0.531 µg/mL (≈ 1.24 µM) | 13.9 µg/mL (≈ 32.6 µM) | 0% | 4.57 µg/mL (≈ 10.7 µM) |  |  | 100%
14 | CCC(=O)c1c(NC(=O)c2ccc(C)cc2)sc2c1CCN(CC)C2 | 1.87 µg/mL (≈ 5.24 µM) | 2.32 µg/mL (≈ 6.51 µM) | 33.33% | 0% | 0.479 µg/mL (≈ 1.34 µM) | > 11.8 µg/mL | 33.33% | 0.321 µg/mL (≈ 0.9 µM) | 0% |  | 
15 | CN1CCc2c(OCC(=O)N3N=C(c4cccs4)CC3c3ccc(F)cc3)cccc2C1=O (centres undefined) | 7.38 µg/mL (≈ 15.9 µM) | 0.947 µg/mL (≈ 2.04 µM) | 0% | 0% | 2.3 µg/mL (≈ 4.96 µM) | > 13.9 µg/mL | 90% | 4.45 µg/mL (≈ 9.6 µM) | 0% |  | 
16 | CN(c1ccccc1)c1nnc(-c2ccc(NC(=O)Cc3cccs3)cc2)s1 | > 12.2 µg/mL | 3.95 µg/mL (≈ 9.71 µM) | 25% |  | > 12.2 µg/mL | > 12.2 µg/mL | 0% | > 12.2 µg/mL |  |  | 100%
17 | O=C(C1CC1)N1CCc2ccc(NS(=O)(=O)c3ccc4c(c3)CCCC4)cc21 | > 11.9 µg/mL | > 11.9 µg/mL | 0% | 0% | 0.829 µg/mL (≈ 2.09 µM) | 1.28 µg/mL (≈ 3.24 µM) | 0% | 3.85 µg/mL (≈ 9.71 µM) |  |  | 0%
18 | N#Cc1cnc2c(F)cccc2c1Nc1ccc(Br)cc1 | > 11.4 µg/mL | > 11.4 µg/mL | 0% | 0% | > 11.4 µg/mL | > 11.4 µg/mL | 0% | > 11.4 µg/mL |  |  | 100%
19 | O=C(C1CCCC1)N1CCc2ccc(NS(=O)(=O)c3ccc4c(c3)OCCO4)cc21 | > 12.9 µg/mL | 0.416 µg/mL (≈ 0.971 µM) | 0% | 0% | > 12.9 µg/mL | > 12.9 µg/mL | 0% | > 12.9 µg/mL |  |  | 0%
20 | COc1ccc(CC(=O)NCCS(=O)(=O)N2CCN(c3ncccn3)CC2)cc1OC | > 13.5 µg/mL | 0.437 µg/mL (≈ 0.972 µM) | 0% | 33.3% | > 13.5 µg/mL | > 13.5 µg/mL | 0% | > 13.5 µg/mL |  |  | 0%
